Screens deposited in PubChem by several laboratories.
Sampled rows, rich in hits. Any-hit rate of the full collection: about 12%.
WT yeast gro inh: growth inhibition of WT strain, primary screen, mitochondrial fusion inhibitor project, WT and mutant strains, chemical genetic; mitochondrial fusion phenotypic screen; inhibition, % at 10 µM; 190,000 tested, 2.1% active; AID 1362, 2008; in the data active = inhibition above about 58%; tested in S. cerevisiae
ROMK primary: ROMK potassium channel modulators, primary screen, cell-based, thallium flux, MLSMR library; ATP-sensitive inward rectifier potassium channel 1 (Homo sapiens), P48048; B-score at 10 µM; Tet-inducible ROMK, thallium flux fluorescence; actives lie on both sides; 130,000 tested, 2% active;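 active = signal ratio slope over the read window, or its plate-corrected B-score, at least 3 SD from the plate mean, either direction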;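 note: B-score of the F/F0 ratio slope over 7 to 12 s after thallium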
Target sequence (P48048 whole entry, looked up): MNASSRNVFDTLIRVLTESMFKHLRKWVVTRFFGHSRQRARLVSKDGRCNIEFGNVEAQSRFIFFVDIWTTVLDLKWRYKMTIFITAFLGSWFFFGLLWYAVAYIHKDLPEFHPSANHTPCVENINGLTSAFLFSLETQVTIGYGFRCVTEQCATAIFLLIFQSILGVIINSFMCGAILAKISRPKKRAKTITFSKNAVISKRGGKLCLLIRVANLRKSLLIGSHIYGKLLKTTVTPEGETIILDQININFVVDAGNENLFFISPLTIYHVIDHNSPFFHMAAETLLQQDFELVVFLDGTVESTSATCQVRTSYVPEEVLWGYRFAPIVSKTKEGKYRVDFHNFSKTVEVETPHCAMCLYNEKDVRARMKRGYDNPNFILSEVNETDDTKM
Diaphorase act: compounds boosting diaphorase resazurin reduction – biochemical, uHTS, resorufin fluorescence, counter-screen for diaphorase-coupled primary assays, primary screen; Diaphorase/resazurin coupled assay, 16 min; stronger effect = higher value; 1 = vehicle wells, 0 = NADH-free wells; activation factor at 20 µM; 190,000 tested, 0.005% active;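 active = diaphorase activity raised at least twofold by the compound at 20 µM; inactive = activation factor below 2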
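Material: Purified diaphorase enzyme from Clostridium kluyveri | Buffer or medium: 50 mM HEPES pH 7.4 with 4.542 mM MgCl2, 0.005% Tween 20 | Times: 16 min enzyme reaction, ambient temperature | Signal: Red resorufin fluorescence at 544/590 nm excitation/emission | Measure: Increased resorufin signal from activators or reducing compounds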
Diaphorase inh: diaphorase inhibitors and chemical oxidizers, primary screen, counter-screen for diaphorase-coupled primary assays, biochemical, uHTS, resorufin fluorescence; diaphorase resazurin-to-resorufin fluorescence, NADH, 16 min; bacterial (C. kluyveri) enzyme, not human; inhibition, % at 20 µM; 190,000 tested, 0.69% active;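 active = primary screen inhibition at 20 µM above a set limit, cut at about 50% in these data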;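 note: plate controls were DMSO with full reaction for no effect and wells lacking NADH for full effect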
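Detection: fluorescence of resorufin formed from resazurin, Ex 544/Em 590 nm; test system: Clostridium kluyveri diaphorase enzyme; amount: 0.14 U/mL diaphorase, enzyme working solution; times: 16-min room-temperature incubation before reading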
L major viab: Leishmania major promastigote growth inhibition, primary screen; 200,000 tested, 9% active; inhibition, % at 10 µM; Leishmania major promastigotes, resazurin fluorescence viability; in the data active = inhibition above about 50%;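 note: promastigotes grown with compound for 44 hours at 28 °C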
KCC2 mod: KCC2 cotransporter modulators, thallium flux, primary screen, cell-based, HEK293 KCC2, FluoZin-2 fluorescence, MLSMR. Solute carrier family 12 member 5 (Homo sapiens), Q9H2X9. KCC2 cells, thallium flux FluoZin-2 fluorescence. B-score of Tl+ flux slope (higher = more flux/activation; lower = inhibition) at 10 µM. 190,000 tested, 2.2% active;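 active = thallium flux slope and its plate-corrected score both differing from the plate sample mean at a set confidence after two filtering rounds, in either direction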;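 note: slope of fluorescence scaled to starting intensity during 10 to 20 s after thallium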
* = called active by the depositor; x = not tested or not shown.

SMILES | WT yeast gro inh | ROMK primary | Diaphorase act | Diaphorase inh | L major viab | KCC2 mod
N/C(Cn1cncn1)=N\NC(=O)C(=O)Nc1cccc(C(F)(F)F)c1 | 0.1 | -0.224 | 0.9 | 10.5 | -4.3 | -0.679
COC(=O)C1=C(C)N(c2ccc(C)c(C)c2)/C(=C/c2cccs2)C1=O | 5.7 | -0.0668 | 0.8 | 21.1 | 82.5* | x
CCOC(=O)c1c(C)oc2c1c(C=NCCC(=O)O)c(O)c1ccccc12 | 4.0 | 1.16 | 0.3 | 71.0* | -3.6 | -0.0762
CCC(=O)c1ccc(OCC(O)CNCc2ccc(F)cc2)cc1 (stereo not drawn) | -6.1 | x | 0.9 | 7.2 | 79.7* | -0.247
CCCCC(=O)N1CCN(c2ccc(OC)cc2[N+](=O)[O-])CC1 | 0.9 | -0.00829 | 1 | 3.6 | 31.7 | -0.00696
Cc1ccc(NC(=O)CC(=O)c2ccc([N+](=O)[O-])cc2)cc1S(=O)(=O)Nc1cccc(Cl)c1 | 6.7 | -0.0605 | 1.1 | -6.4 | 51.0* | -0.00439
CSc1cccc(CN2CCN(CCc3ccccc3)C(CCO)C2)c1 (stereo not drawn) | -1.3 | -1.06 | 1 | 4.6 | 87.6* | -0.586
N#Cc1c(NC(=O)c2ccc(Cn3cc(Br)cn3)o2)sc2c1CCCCC2 | 0.6 | x | 0.8 | 22.5 | -5.2 | -0.681
O=C1C=C(Nc2ccc(Cl)cc2)C(=O)N1c1ccc(Cl)cc1 | -13.0 | -1.38 | 1.1 | -14.8 | -8.6 | 0.00462
O=C1NN(c2ccc(Cl)cc2)C(=O)/C1=C\c1ccc(-c2cccc(C(=O)O)c2)o1 | -4.6 | 0.106 | 0.5 | 52.9* | -10.9 | x
COc1ccc(C2C3=C(CC(C)(C)CC3=O)OC(N)=C2[N+](=O)[O-])cc1 (stereo not drawn) | -24.2 | 0.23 | 0.9 | 11.2 | 19.5 | 0.0297
COC(=O)NC(=C(Cl)Cl)S(=O)(=O)c1ccccc1 | -16.2 | 0.0492 | 1 | 3.1 | 96.7* | -0.193
CC(C)CCOc1ccc(Cl)cc1CN1CCOCC1 | 12.5 | -0.115 | 0.8 | 18.8 | 89.4* | 0.135
COc1ccc(Nc2cc(C(=O)N3CCc4ccccc4C3)c3ccccc3n2)c(OC)c1 | 53.6 | -0.0998 | 0.7 | 25.7 | 55.9* | -1.1
CCOc1ccc(-c2nn(-c3ccccc3)cc2/C=C(\C#N)S(=O)(=O)c2ccccc2)cc1C | -11.1 | x | 0.9 | 8.3 | 64.0* | 1.19
CS(=O)(=O)c1ccc(C(=O)OCC(=O)NC2CCS(=O)(=O)C2)cc1[N+](=O)[O-] (stereo not drawn) | -12.0 | 0.00165 | 1 | 4.0 | 0.3 | 0.0197
CC(C)n1cc(/C(N)=N/O)c(=O)n(Cc2ccccc2)c1=O | x | x | x | x | x | 0.0278
O=C(OCCCN1CCCC1)C1(c2ccccc2)CCCC1 | 6.9 | 0.0227 | 0.8 | 19.0 | 99.8* | 0.633
CC(C)NCC(O)COCc1ccc(Cl)cc1 (stereo not drawn) | 5.0 | x | 0.8 | 16.2 | -3.2 | 0.564
O=C(NCC1(N2CCOCC2)CCCCC1)c1ccc(Cl)c(S(=O)(=O)NCc2ccco2)c1 | 8.2 | x | 0.8 | 15.9 | 93.5* | x
CCOc1ccc2nc(SC3CC(=O)N(c4ccc(OC)cc4)C3=O)sc2c1 (stereo not drawn) | -12.5 | x | 0.8 | 17.2 | -2.4 | 0.304
O=C(c1ccc(CS(=O)(=O)c2ccccc2)o1)N1CCN(c2ncccn2)CC1 | 2.3 | x | 0.9 | 13.8 | -5.2 | x
Cc1ccc(NC(=O)C2(c3ccccc3)CCOCC2)c([N+](=O)[O-])c1 | 1.7 | x | 0.9 | 12.4 | -5.5 | -0.685
Cc1ccc(C23CC4CC(CC(C(=O)N5CCN(C)CC5)(C4)C2)C3)cc1 | x | x | x | x | x | -0.0291
CCCCOCCCNc1ncnc2c1[nH]c1ccccc12 | 17.2 | -0.77 | 0.9 | 14.8 | 79.8* | -8.13
SMILES | WT yeast gro inh | ROMK primary | Diaphorase act | Diaphorase inh | L major viab | KCC2 mod
COc1ccc(C(=O)Nc2nc3ccc(S(C)(=O)=O)cc3s2)cc1OC | 13.6 | x | 0.9 | 6.3 | 0.1 | 0.579
c1ccc(COc2ccc(OCCN3CCCC3)cc2)cc1 | 9.6 | -1.62 | 0.9 | 10.8 | 100.3* | -0.567
O=C1N/C(=C\c2nc3ccccc3s2)c2ccccc21 | x | x | x | x | x | 0.241
COc1ccccc1C(=O)NNC(=S)NC(=O)c1ccco1 | 87.2* | x | 0.7 | 29.9 | 7.5 | 15.8*
CN1CCN(S(=O)(=O)c2ccc(N3CCN(S(=O)(=O)/C=C/c4ccccc4)CC3)nc2)CC1 | 9.9 | x | 1 | 4.6 | 36.2 | 0.661
CCC(C)(C)n1nnnc1C(c1ccc(C)cc1)N1CCN(Cc2ccc3c(c2)OCO3)CC1 (stereo not drawn) | 16.3 | x | 0.9 | 8.8 | 80.6* | 0.342
O=C(Nc1ccc(F)cc1)c1nc2c(nnn2Cc2cccc3ccccc23)c(=O)[nH]1 | x | -0.602 | x | x | x | -1.42
C/C(=N/NC(=O)c1ccncc1)C1=C(O)CC(C)(C)CC1=O | -1.5 | 0.058 | 1 | 1.2 | -2.2 | 0.00812
C=CCc1cccc(C2Nc3ccccc3C(=O)N2O)c1O (stereo not drawn) | 8.4 | x | 1 | 3.9 | -8.3 | 13.3*
Cc1ccc(C(=O)N/C(=C\c2ccc(-c3cccc([N+](=O)[O-])c3)o2)C(=O)NC(C)(C)C)cc1 | 20.9 | x | 0.9 | 8.5 | 11.0 | -0.312
Nc1nnc(SCC(=O)c2ccc([N+](=O)[O-])cc2)s1 | 0.1 | -0.0414 | 0.9 | 13.8 | 84.0* | 0.198
CC(C)(C)N1CSC(=S)N(Cc2ccccc2)C1 | 0.7 | -0.00648 | 1 | 4.1 | 90.9* | -0.415
c1ccc(N2CCN(c3nc(NCc4ccco4)c4ccccc4n3)CC2)cc1 | -7.8 | 0.222 | 1 | 3.4 | 97.9* | x
NC(=S)N/N=C/c1ccc(-c2ccc(Cl)c(Cl)c2)o1 | 69.4* | x | 1 | -2.1 | 96.2* | 1.99
CC(C)(C)NC(=O)COc1ccc(CNCc2cccs2)cc1 | 1.7 | x | 1 | 4.7 | 76.7* | 0.0378
Cc1nc2ccccc2c(=O)n1NC(=O)c1ccccc1Cl | 73.9* | x | 1 | -1.2 | 0.6 | 0.57
Cc1ccnc(NC(=O)Cn2cc([N+](=O)[O-])cn2)c1 | 1.1 | -0.539 | 1 | -1.2 | 5.0 | 0.569
CC1=CC(=NOC(=O)c2cccc([N+](=O)[O-])c2)C=C(C)C1=O | -8.1 | x | 1 | 0.0 | 100.2* | 0.0107
CCn1c(C)nc2cc(C(=O)N=Nc3c(O)[nH]c4ccccc34)ccc21 | 1.4 | x | 0.8 | 24.0 | 53.7* | -0.00363
CCOC(=O)c1cc(C(=O)OCC)c(=O)[nH]c1C | -3.4 | -0.0275 | 1.2 | -15.1 | -1.3 | -0.262
COc1cc(NC(=O)CCCOc2ccc(Cl)cc2Cl)c(C(=O)O)cc1OC | x | x | x | x | x | -1.82
